Experimental data published in ChEMBL document CHEMBL3868627, “Radical scavenging and antibacterial activity of caffemides against gram positive, gram negative and clinical drug resistance bacteria” (Bioorg Med Chem Lett, 2016).

Columns and labels:
Format in all cases: functional
[1] = Antioxidant activity assessed as DPPH free radical scavenging activity measured after 30 mins by spectrophotometry
Procedure, shortened: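 DPPH radical scavenging in ethanolic solution with a final DPPH concentration of 100 µM. Absorbance read at 517 nm. Percent inhibition = (A control − A test)/A control, where the control is DPPH without sample. The inhibition-versus-concentration plot gives EC50, the concentration giving a 50% drop in absorbance. Mean ± S.D. of three independent trials.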

Staphylococcus aureus [2] = test: Antibacterial activity against methicillin-resistant Staphylococcus aureus ATCC 43300 assessed as colony forming units at 10 ug/ml measured after 6 hrs by serial dilution method (reference value: 64.33 +/- 3.51 10^6CFU)
Procedure, shortened: (§1)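 Bacteria were exposed to test compound over a range of µg/ml concentrations. Viable bacteria were counted by colony forming unit (CFU) assay at set time points (6 h and 24 h for M. smegmatis and S. aureus strains), and untreated bacteria served as the control. Percentage of population killed was calculated relative to the untreated control. Values are means ± S.D of three independent trials.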

Staphylococcus aureus [3] = test: Antibacterial activity against methicillin-resistant Staphylococcus aureus ATCC 43300 assessed as colony forming units at 10 ug/ml measured after 24 hrs by serial dilution method (reference value: 74 +/- 2 10^6CFU); procedure, shortened: as §1
[4] = tested on: Mycolicibacterium smegmatis; test: Bactericidal activity against Mycobacterium smegmatis MC2 155 ATCC 700084 at >200 ug/ml measured after 6 and 24 hrs by serial dilution method relative to control; procedure, shortened: as §1
Staphylococcus aureus [5] = test: Antibacterial activity against methicillin-resistant Staphylococcus aureus ATCC 43300 assessed as colony forming units at 1 ug/ml measured after 24 hrs by serial dilution method (reference value: 74 +/- 2 10^6CFU); procedure, shortened: as §1
[6] = tested on: Mycolicibacterium smegmatis; test: Antibacterial activity against Mycobacterium smegmatis MC2 155 ATCC 700084 assessed as colony forming units at 50 ug/ml measured after 6 hrs by serial dilution method (reference value: 70 +/- 1.73 10^3CFU); procedure, shortened: as §1
[7] = tested on: Mycolicibacterium smegmatis; test: Antibacterial activity against Mycobacterium smegmatis MC2 155 ATCC 700084 assessed as colony forming units at 200 ug/ml measured after 24 hrs by serial dilution method (reference value: 84 +/- 4.35 10^3CFU); procedure, shortened: as §1
Staphylococcus aureus [8] = test: Bactericidal activity against methicillin-resistant Staphylococcus aureus ATCC 43300 at 50 ug/ml measured after 6 hrs by serial dilution method relative to control; procedure, shortened: as §1
Pseudomonas aeruginosa [9] = test: Antibacterial activity against Pseudomonas aeruginosa PAO1 ATCC 15692 assessed as colony forming units at 300 ug/ml measured after 1 hr by serial dilution method (reference value: 85.33 +/- 4.04 10^8CFU)
Staphylococcus aureus [10] = test: Antibacterial activity against Staphylococcus aureus ATCC 25923 assessed as colony forming units at 50 ug/ml measured after 24 hrs by serial dilution method (reference value: 77.66 +/- 5.13 10^6CFU)
Pseudomonas aeruginosa [11] = test: Antibacterial activity against Pseudomonas aeruginosa PAO1 ATCC 15692 assessed as colony forming units at 1 ug/ml measured after 3 hr by serial dilution method (reference value: 141.66 +/- 7.5 10^8CFU)
Staphylococcus aureus [12] = test: Antibacterial activity against Staphylococcus aureus ATCC 25923 measured after 24 hrs by serial dilution method
Staphylococcus aureus [13] = test: Antibacterial activity against methicillin-resistant Staphylococcus aureus ATCC 43300 assessed as colony forming units at 50 ug/ml measured after 6 hrs by serial dilution method (reference value: 64.33 +/- 3.51 10^6CFU); procedure, shortened: as §1
[14] = tested on: Mycolicibacterium smegmatis; test: Antibacterial activity against Mycobacterium smegmatis MC2 155 ATCC 700084 assessed as colony forming units at 1 ug/ml measured after 24 hrs by serial dilution method (reference value: 84 +/- 4.35 10^3CFU); procedure, shortened: as §1
Staphylococcus aureus [15] = test: Antibacterial activity against Staphylococcus aureus ATCC 25923 assessed as colony forming units at 100 ug/ml measured after 6 hrs by serial dilution method (reference value: 65.66 +/- 3.51 10^6CFU)
Pseudomonas aeruginosa [16] = test: Antibacterial activity against Pseudomonas aeruginosa PAO1 ATCC 15692 assessed as colony forming units at 50 ug/ml measured after 1 hr by serial dilution method (reference value: 85.33 +/- 4.04 10^8CFU)
Staphylococcus aureus [17] = test: Antibacterial activity against Staphylococcus aureus ATCC 25923 assessed as colony forming units at 500 ug/ml measured after 24 hrs by serial dilution method (reference value: 77.66 +/- 5.13 10^6CFU)
Pseudomonas aeruginosa [18] = test: Antibacterial activity against Pseudomonas aeruginosa PAO1 ATCC 15692 assessed as colony forming units at 10 ug/ml measured after 3 hr by serial dilution method (reference value: 141.66 +/- 7.5 10^8CFU)
Pseudomonas aeruginosa [19] = test: Antibacterial activity against Pseudomonas aeruginosa PAO1 ATCC 15692 assessed as colony forming units at 50 ug/ml measured after 3 hr by serial dilution method (reference value: 141.66 +/- 7.5 10^8CFU)
Pseudomonas aeruginosa [20] = test: Antibacterial activity against Pseudomonas aeruginosa PAO1 ATCC 15692 assessed as colony forming units at 500 ug/ml measured after 3 hr by serial dilution method (reference value: 141.66 +/- 7.5 10^8CFU)
Pseudomonas aeruginosa [21] = test: Antibacterial activity against Pseudomonas aeruginosa PAO1 ATCC 15692 assessed as colony forming units at 200 ug/ml measured after 1 hr by serial dilution method (reference value: 85.33 +/- 4.04 10^8CFU)
Staphylococcus aureus [22] = test: Antibacterial activity against methicillin-resistant Staphylococcus aureus ATCC 43300 assessed as colony forming units at 1 ug/ml measured after 6 hrs by serial dilution method (reference value: 64.33 +/- 3.51 10^6CFU); procedure, shortened: as §1
Staphylococcus aureus [23] = test: Antibacterial activity against Staphylococcus aureus ATCC 25923 assessed as colony forming units at 50 ug/ml measured after 6 hrs by serial dilution method (reference value: 65.66 +/- 3.51 10^6CFU)
Staphylococcus aureus [24] = test: Antibacterial activity against methicillin-resistant Staphylococcus aureus ATCC 43300 measured after 24 hrs by serial dilution method
Pseudomonas aeruginosa [25] = test: Antibacterial activity against Pseudomonas aeruginosa PAO1 ATCC 15692 assessed as colony forming units at 100 ug/ml measured after 1 hr by serial dilution method (reference value: 85.33 +/- 4.04 10^8CFU)
Staphylococcus aureus [26] = test: Antibacterial activity against methicillin-resistant Staphylococcus aureus ATCC 43300 assessed as colony forming units at 50 ug/ml measured after 24 hrs by serial dilution method (reference value: 74 +/- 2 10^6CFU); procedure, shortened: as §1
Staphylococcus aureus [27] = test: Antibacterial activity against Staphylococcus aureus ATCC 25923 assessed as colony forming units at 300 ug/ml measured after 24 hrs by serial dilution method (reference value: 77.66 +/- 5.13 10^6CFU)
[28] = tested on: Mycolicibacterium smegmatis; test: Antibacterial activity against Mycobacterium smegmatis MC2 155 ATCC 700084 assessed as colony forming units at 300 ug/ml measured after 6 hrs by serial dilution method (reference value: 70 +/- 1.73 10^3CFU); procedure, shortened: as §1

Row | Structure (SMILES) | EC50 [1] | Activity (Staphylococcus aureus [2]) | Activity (Staphylococcus aureus [3]) | Activity [4] | Activity (Staphylococcus aureus [5]) | Activity [6] | Activity [7] | Activity (Staphylococcus aureus [8]) | Activity (Pseudomonas aeruginosa [9]) | Activity (Staphylococcus aureus [10]) | Activity (Pseudomonas aeruginosa [11]) | Activity (Staphylococcus aureus [12]) | Activity (Staphylococcus aureus [13]) | Activity [14] | Activity (Staphylococcus aureus [15]) | Activity (Pseudomonas aeruginosa [16]) | Activity (Staphylococcus aureus [17]) | Activity (Pseudomonas aeruginosa [18]) | Activity (Pseudomonas aeruginosa [19]) | Activity (Pseudomonas aeruginosa [20]) | also measured
1 | O=C(/C=C/c1ccc(O)c(O)c1)Nc1ccccc1Nc1ccccc1 | 14.7 µM | 48 ×10⁶ CFU | 41.66 ×10⁶ CFU | 100% | 60 ×10⁶ CFU | 33.66 ×10³ CFU | 0 ×10³ CFU | 52.8% | 0 ×10⁸ CFU | 24.66 ×10⁶ CFU | 115.33 ×10⁸ CFU | Dose-dependent effect | 30.33 ×10⁶ CFU | 54 ×10³ CFU | 5 ×10⁶ CFU | 35 ×10⁸ CFU | 0 ×10⁶ CFU | 91.66 ×10⁸ CFU | 53.66 ×10⁸ CFU | 0 ×10⁸ CFU | Activity (Pseudomonas aeruginosa [21]): 10.66 ×10⁸ CFU; Activity (Staphylococcus aureus [22]): 58 ×10⁶ CFU; Activity (Staphylococcus aureus [23]): 8.66 ×10⁶ CFU; Activity (Staphylococcus aureus [24]): Dose-dependent effect; Activity (Pseudomonas aeruginosa [25]): 22.33 ×10⁸ CFU; Activity (Staphylococcus aureus [26]): 28.66 ×10⁶ CFU; Activity (Staphylococcus aureus [27]): 0 ×10⁶ CFU; Activity [28]: 0 ×10³ CFU
2 | Cc1ccc(O)c(NC(=O)/C=C/c2ccc(O)c(O)c2)c1 | 6.57 µM | 44.66 ×10⁶ CFU | 41.33 ×10⁶ CFU | 100% | 54.33 ×10⁶ CFU | 25.33 ×10³ CFU | 15 ×10³ CFU | 57.5% | 0 ×10⁸ CFU | 8 ×10⁶ CFU | 126 ×10⁸ CFU | Dose-dependent effect | 27.33 ×10⁶ CFU | 62.66 ×10³ CFU | 14 ×10⁶ CFU | 43 ×10⁸ CFU | 0 ×10⁶ CFU | 112 ×10⁸ CFU | 87 ×10⁸ CFU | 0 ×10⁸ CFU | Activity (Pseudomonas aeruginosa [21]): 14 ×10⁸ CFU; Activity (Staphylococcus aureus [22]): 61 ×10⁶ CFU; Activity (Staphylococcus aureus [23]): 13.66 ×10⁶ CFU; Activity (Staphylococcus aureus [24]): Dose-dependent effect; Activity (Pseudomonas aeruginosa [25]): 23.33 ×10⁸ CFU; Activity (Staphylococcus aureus [26]): 26 ×10⁶ CFU; Activity (Staphylococcus aureus [27]): 0 ×10⁶ CFU; Activity [28]: 0 ×10³ CFU
